# Results from BindingDB's records for PubMed 35700596 (2022).
# Target: T1, Nuclear factor of activated T-cells, cytoplasmic 1 (Homo sapiens, UniProt O95644)
# T1 sequence (O95644 whole entry): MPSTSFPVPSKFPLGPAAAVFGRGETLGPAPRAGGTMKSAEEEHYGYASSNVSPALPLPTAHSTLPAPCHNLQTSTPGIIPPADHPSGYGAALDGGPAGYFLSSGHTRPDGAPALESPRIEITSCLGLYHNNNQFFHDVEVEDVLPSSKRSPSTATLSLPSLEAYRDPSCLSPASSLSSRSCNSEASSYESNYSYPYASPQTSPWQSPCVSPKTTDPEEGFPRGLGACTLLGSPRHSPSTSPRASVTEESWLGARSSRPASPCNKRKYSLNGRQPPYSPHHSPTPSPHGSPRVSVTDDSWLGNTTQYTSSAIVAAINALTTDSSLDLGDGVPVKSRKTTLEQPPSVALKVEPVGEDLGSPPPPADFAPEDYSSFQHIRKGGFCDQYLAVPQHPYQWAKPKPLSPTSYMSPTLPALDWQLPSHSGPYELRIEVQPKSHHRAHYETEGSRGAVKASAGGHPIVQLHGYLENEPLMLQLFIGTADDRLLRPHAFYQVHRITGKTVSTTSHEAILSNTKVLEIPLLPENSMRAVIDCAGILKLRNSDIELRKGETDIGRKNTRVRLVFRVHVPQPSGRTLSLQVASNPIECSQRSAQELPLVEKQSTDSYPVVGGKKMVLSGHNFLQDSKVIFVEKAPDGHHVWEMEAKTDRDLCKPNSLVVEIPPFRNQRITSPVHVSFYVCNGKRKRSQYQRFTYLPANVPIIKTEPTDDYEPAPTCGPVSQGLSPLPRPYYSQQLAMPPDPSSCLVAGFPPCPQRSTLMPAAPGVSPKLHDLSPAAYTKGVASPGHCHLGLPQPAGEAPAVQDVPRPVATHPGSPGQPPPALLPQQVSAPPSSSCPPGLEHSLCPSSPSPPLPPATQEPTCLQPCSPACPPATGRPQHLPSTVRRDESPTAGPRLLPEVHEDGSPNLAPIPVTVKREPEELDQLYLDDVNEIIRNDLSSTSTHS
# Experiment: Inhibition of NFATC activity in HEK293T cells preincubated for 2 hrs followed by ionomycin/phorbol 12-myristate 13-acetate stimulation and measured after 4 hrs by luciferase reporter assay
# In short: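 HEK 293T cells (7.5 × 10⁴/well) co-transfected by CaCl₂ method with 100 ng 3xNFAT-luc and 1 ng pRLnull as transfection control. At 24 h, compound added for 2 h, then stimulated with 1 µM ionomycin, PMA and CaCl₂ for 4 h (20 ng/ml PMA and 2 mM CaCl₂ per figure legend). Luciferase read from crude extracts, relative to stimulated no-compound control (100%). Single doses 50 and 5 μM; dose-response 0.1–50 μM. IC50 by nonlinear regression; 3 experiments in triplicate.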
row,SMILES,IC50
1,Cc1ccc(C(=O)NCC(=O)Nc2cc(S(=O)(=O)Nc3ccc(Cl)cc3)ccc2Cl)s1,4.5 µM
2,CS(=O)(=O)NCc1cccc(NC(=O)c2ccc3[nH]ccc3c2)c1,11.6 µM
3,CS(=O)(=O)NCc1cccc(NC(=O)c2csc3ccccc23)c1,18.7 µM
